Source: the M2OR odorant receptor database

What was measured:
Conditions in all cases: stereoisomer not certain
OR8J3 E4V = test system: OR8J3 E4V
Procedure, shortened: (§1)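 Transient luciferase assays in mammalian cell lines were common, though methods varied by source. The values come from published papers and their supplementary material, with extra details from the original authors when needed. Responsive refers to a measured signal the original authors judged statistically different from baseline, and non-responsive (inactive) to the remainder.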

OR8K1 (Homo sapiens) = OR8K1 (Homo sapiens) (UniProt Q8NGG5)
OR8K1 (Homo sapiens), sequence (Q8NGG5 whole entry): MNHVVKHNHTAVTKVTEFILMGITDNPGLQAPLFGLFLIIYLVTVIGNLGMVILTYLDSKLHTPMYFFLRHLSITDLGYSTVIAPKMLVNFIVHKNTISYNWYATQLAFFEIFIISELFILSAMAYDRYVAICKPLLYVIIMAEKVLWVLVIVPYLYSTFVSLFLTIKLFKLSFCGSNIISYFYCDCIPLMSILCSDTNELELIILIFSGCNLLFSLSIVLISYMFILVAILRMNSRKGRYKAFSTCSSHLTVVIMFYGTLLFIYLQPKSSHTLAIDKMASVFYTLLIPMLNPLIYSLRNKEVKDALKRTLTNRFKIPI
Procedure, shortened: as §1

OR8K3 (Homo sapiens) = OR8K3 (Homo sapiens) (UniProt Q8NH51)
OR8K3 (Homo sapiens), sequence (Q8NH51 whole entry): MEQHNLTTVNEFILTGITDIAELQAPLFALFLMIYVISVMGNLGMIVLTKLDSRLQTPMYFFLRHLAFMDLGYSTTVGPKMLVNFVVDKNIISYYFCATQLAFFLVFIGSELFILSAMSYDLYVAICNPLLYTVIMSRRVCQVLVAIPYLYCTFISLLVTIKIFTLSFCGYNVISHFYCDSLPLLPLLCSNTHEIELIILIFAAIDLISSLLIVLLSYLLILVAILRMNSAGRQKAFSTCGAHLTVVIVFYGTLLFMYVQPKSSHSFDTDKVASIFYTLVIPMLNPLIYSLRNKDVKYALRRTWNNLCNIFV
Procedure, shortened: as §1

OR8K5 (Homo sapiens) = OR8K5 (Homo sapiens) (UniProt Q8NH50)
OR8K5 (Homo sapiens), sequence (Q8NH50 whole entry): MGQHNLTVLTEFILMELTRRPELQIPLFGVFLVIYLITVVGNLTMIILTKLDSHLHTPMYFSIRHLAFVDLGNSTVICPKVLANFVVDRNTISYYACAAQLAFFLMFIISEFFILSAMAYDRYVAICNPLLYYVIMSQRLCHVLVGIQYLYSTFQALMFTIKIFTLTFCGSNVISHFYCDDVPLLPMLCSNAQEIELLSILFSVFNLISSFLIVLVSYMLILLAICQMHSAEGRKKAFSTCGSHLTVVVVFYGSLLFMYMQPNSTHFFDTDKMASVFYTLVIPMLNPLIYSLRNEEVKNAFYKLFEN
Procedure, shortened: as §1

OR8S1 (Homo sapiens) = OR8S1 (Homo sapiens) (UniProt Q8NH09)
OR8S1 (Homo sapiens), sequence (Q8NH09 whole entry): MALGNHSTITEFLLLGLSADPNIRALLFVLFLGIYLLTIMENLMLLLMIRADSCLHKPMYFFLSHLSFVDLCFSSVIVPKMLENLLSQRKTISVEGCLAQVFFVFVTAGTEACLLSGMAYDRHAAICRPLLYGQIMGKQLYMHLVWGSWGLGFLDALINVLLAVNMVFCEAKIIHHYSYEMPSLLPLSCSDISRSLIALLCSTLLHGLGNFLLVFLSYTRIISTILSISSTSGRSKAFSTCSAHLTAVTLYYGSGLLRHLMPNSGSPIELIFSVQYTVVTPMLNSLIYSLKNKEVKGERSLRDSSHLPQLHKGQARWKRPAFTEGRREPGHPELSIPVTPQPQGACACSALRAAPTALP
Procedure, shortened: as §1

OR8U1 (Homo sapiens) = OR8U1 (Homo sapiens) (UniProt Q8NH10)
OR8U1 (Homo sapiens), sequence (Q8NH10 whole entry): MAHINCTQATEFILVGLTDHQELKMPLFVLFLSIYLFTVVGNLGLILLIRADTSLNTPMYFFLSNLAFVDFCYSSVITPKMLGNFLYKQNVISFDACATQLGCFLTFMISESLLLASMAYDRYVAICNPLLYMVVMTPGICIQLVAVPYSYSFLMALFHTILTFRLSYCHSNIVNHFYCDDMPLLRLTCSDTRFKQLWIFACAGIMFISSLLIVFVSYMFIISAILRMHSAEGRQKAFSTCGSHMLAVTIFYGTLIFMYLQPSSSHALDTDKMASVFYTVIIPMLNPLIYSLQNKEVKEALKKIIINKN
Procedure, shortened: as §1

OR8U3 (Homo sapiens) = OR8U3 (Homo sapiens) (UniProt Q8NH85)
OR8U3 (Homo sapiens), sequence (Q8NH85 whole entry): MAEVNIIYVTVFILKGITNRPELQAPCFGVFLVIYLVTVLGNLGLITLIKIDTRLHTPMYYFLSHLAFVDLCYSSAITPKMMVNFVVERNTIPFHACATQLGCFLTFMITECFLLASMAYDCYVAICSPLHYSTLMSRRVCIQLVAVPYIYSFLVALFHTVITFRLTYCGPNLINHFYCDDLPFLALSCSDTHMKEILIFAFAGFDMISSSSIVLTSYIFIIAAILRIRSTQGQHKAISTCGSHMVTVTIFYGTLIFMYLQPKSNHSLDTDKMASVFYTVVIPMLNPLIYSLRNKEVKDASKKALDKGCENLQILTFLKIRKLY
Procedure, shortened: as §1

OR8U8 [1] = test system: OR8U8
Procedure, shortened: as §1
Target sequence in this assay (as listed by the source): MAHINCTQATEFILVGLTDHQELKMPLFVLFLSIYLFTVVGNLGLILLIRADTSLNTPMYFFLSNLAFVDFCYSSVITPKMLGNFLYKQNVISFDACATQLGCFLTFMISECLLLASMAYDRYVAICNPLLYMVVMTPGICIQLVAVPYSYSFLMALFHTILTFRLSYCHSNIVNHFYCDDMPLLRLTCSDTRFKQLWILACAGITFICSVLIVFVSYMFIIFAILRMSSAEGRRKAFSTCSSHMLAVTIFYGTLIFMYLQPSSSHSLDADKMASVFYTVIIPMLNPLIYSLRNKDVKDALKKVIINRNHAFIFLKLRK

OR8U8 [2] = test system: OR8U8; remark: listed apart in the source
Procedure, shortened: as §1
Target sequence in this assay (as listed by the source): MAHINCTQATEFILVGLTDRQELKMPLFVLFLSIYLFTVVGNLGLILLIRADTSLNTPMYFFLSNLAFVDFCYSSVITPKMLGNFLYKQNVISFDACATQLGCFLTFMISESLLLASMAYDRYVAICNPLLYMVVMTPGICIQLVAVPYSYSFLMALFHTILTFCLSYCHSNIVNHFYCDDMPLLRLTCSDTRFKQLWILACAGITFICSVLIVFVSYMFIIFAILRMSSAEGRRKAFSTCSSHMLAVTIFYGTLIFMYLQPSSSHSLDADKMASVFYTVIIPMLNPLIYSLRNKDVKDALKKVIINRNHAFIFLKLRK

OR8U8 (Homo sapiens) = OR8U8 (Homo sapiens) (UniProt P0C7N1)
OR8U8 (Homo sapiens), sequence (P0C7N1 whole entry): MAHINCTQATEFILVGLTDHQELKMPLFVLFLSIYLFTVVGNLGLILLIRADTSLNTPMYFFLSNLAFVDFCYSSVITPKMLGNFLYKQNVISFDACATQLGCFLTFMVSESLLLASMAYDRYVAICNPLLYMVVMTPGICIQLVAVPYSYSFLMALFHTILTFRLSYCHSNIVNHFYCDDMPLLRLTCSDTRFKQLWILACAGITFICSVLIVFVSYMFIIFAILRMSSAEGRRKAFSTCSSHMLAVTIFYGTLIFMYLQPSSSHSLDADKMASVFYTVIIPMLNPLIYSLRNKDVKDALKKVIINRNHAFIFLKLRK
Procedure, shortened: as §1

Measured: odorant receptor agonist call;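 note: active if original authors judged signal statistically different from baseline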

OR8J3 E4V, sequence (as listed by the source): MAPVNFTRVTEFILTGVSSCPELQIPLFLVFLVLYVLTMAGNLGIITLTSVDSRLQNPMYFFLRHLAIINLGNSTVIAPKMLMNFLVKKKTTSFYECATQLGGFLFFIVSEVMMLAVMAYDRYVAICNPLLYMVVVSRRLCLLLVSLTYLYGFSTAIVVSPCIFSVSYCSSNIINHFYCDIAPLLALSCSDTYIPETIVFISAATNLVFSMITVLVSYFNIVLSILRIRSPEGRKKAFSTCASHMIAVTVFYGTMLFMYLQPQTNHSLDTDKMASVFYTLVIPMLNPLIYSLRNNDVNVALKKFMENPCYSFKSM

C=CCOC(=O)Cc1ccccc1
not listed: OR8U8 (Homo sapiens)
inactive: all other assays above

Cc1c([N+](=O)[O-])c(C)c([N+](=O)[O-])c(C(C)(C)C)c1[N+](=O)[O-]
not listed: OR8J3 E4V | OR8U8 [1] | OR8U8 [2]
inactive: all other assays above
